Assay results pooled from the literature.
Lines come from different studies, so protocols differ.
Target: Serine/threonine-protein kinase Nek4 (NEK4, Homo sapiens, UniProt P51957)

COc1ncccc1-c1cnn2ccc(N3CCN(C(=O)OC(C)C)CC3)nc12 — remaining binding (binding, competition with immobilised ligand; 1 µM): 87%
Cn1cncc1[C@@](O)(COc1ccc(C#N)cc1-c1ccc(OC(F)(F)F)cc1)c1ccc(C#N)cc1 — remaining binding (cell-free assay, competition with immobilised ligand; 1 µM): 90%
Cn1cc(-c2cccc(N3CCc4c(sc5c4CC(C)(C)C5)C3=O)c2CO)cc(Nc2ccncn2)c1=O — inhibition (enzyme activity, inhibitor; 1 µM): 2%
N#CC1(c2ccccn2)CCN(Cc2cc(C(=O)O)c(=O)n3ccccc23)CC1 — remaining binding (cell-free assay, competition with immobilised ligand; 1 µM): 100%
Cc1nn(C)cc1-c1nc2c(N3CCN(Cc4ccc(Cl)cc4)CC3)c(Cl)cnc2[nH]1 — remaining binding (binding, competition with immobilised ligand; 1 µM): 82%
COc1cc(Nc2ncc(F)c(Nc3ccc4c(n3)NC(=O)C(C)(C)O4)n2)cc(OC)c1OC — inhibition (binding, competition with immobilised ligand; 10 µM): 91%
CC(C)(C)c1cc(C=C(C#N)C#N)cc(Br)c1O — remaining activity (enzyme activity, inhibitor; 0.5 µM): 93.7%
Nc1ncc(-c2nc(N3CCOCC3)nc(N3CCOCC3)n2)c(C(F)F)n1 — remaining binding (binding, competition with immobilised ligand; 10 µM): 75%
Cn1cc(-c2cc(F)cc(N3CCn4c(cc5c4CCCC5)C3=O)c2CO)cc(Nc2ccc(N3CCN(C4COC4)CC3)cn2)c1=O — inhibition (enzyme activity, inhibitor; 0.1 µM): 9%
O=c1[nH]c2ccccc2n1C1CCN(Cc2ccc(-c3[nH]c4cc5ncnc5cc4nc3-c3ccccc3)cc2)CC1 — remaining signal (cell-free assay; 0.5 µM): 106%
